High-throughput results: PubChem BioAssay, Johns Hopkins Ion Channel Center
MrgX1 antag: antagonists of human MrgX1 receptor, primary screen, HEK293 cells, Fluo-4 calcium flux; Mas-related G-protein coupled receptor member X1 (Homo sapiens), Q96LB2; BAM8-22 antagonism; active compounds read low; B-score at 10 µM; actives 1.3% (n = 310,000); AID 588676, 2011;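 active = calcium-response B-score plate-corrected more than 3 library SD below zero, starting fluorescence within 5 deviations, no agonist response on first addition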;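 also: peak minus trough fluorescence over baseline after final BAM8-22 challenge near maximal dose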
Target sequence (Q96LB2 whole entry, looked up): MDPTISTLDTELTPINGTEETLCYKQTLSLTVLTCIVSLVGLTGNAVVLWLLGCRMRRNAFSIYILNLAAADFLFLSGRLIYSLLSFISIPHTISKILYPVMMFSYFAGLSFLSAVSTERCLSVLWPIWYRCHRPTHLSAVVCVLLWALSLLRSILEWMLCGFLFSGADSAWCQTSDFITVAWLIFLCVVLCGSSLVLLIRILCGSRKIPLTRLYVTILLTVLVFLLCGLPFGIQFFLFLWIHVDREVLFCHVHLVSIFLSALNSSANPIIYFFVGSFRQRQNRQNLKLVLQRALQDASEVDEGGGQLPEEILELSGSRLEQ
RGS4 pot: RGS4 potentiators or activators, primary screen, cell-based, HEK293 M3R inducible RGS4, calcium flux. carbachol calcium flux Fluo4; active compounds read low. B-score at 10 µM. actives 0.92% (n = 310,000). AID 463111, 2010;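 active = B-score of the integrated calcium signal more than 4 SD below the library mean, with starting fluorescence not abnormally high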;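 also: negative B-score means reduced calcium response which marks RGS4 activation or potentiation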
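Assay system: HEK293 FlpIn-TREx cells, stable M3R, doxycycline-inducible RGS4 / Probe or stimulus: carbachol, ECmax concentration / Times: overnight RGS4 induction, 30 min dye load 37 °C, 20 min compound RT / Signal: kinetic calcium fluorescence imaging with Fluo4-AM dye, 2 µM / Measure: Agonist-evoked peak-minus-minimum fluorescence over baseline, integrated ratio, B score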
RGS4 block: RGS4 inhibitors, primary screen, cell-based, HEK293 M3R inducible RGS4, calcium flux; Regulator of G-protein signaling 4 (Homo sapiens), P49798; Fluo-4 calcium flux; active compounds read high; triggered by carbachol at its EC20; B-score at 10 µM; actives 0.45% (n = 310,000); AID 463165, 2010;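 active = B-score, a plate-corrected calcium signal, over three deviations above library mean, with baseline fluorescence within five deviations of library mean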;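 also: RGS4 expression induced by doxycycline in cells with stable M3 receptor; B-score is computed from the integrated fluorescence ratio over baseline after carbachol; higher B-score means a larger calcium signal and so more RGS4 inhibition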
Target sequence (P49798 whole entry, looked up): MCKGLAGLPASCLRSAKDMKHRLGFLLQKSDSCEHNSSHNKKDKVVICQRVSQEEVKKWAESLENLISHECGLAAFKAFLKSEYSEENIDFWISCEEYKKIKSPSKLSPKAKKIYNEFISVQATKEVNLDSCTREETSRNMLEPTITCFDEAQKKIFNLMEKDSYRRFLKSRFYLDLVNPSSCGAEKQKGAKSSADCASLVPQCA
MrgX1 allo act: positive allosteric modulators of MrgX1, primary screen, HEK293 cells, Fluo-4 calcium flux; AID 588675, 2011; B-score at 10 µM; Mas-related G-protein coupled receptor member X1 (Homo sapiens), Q96LB2; actives 0.63% (n = 310,000); FDSS; active compounds read high;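 active = plate-corrected calcium response at least 3 library SD above typical, normal starting fluorescence, not activating the receptor alone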;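 also: compound read alongside a low EC10 to EC30 dose of BAM8-22 agonist; peak minus trough fluorescence over baseline measured at the second addition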
MrgX1 ag: agonists of human MrgX1 receptor, primary screen, HEK293 cells, Fluo-4 calcium flux; Fluo-4 calcium fluorescence, agonist mode; active compounds read high; actives 0.44% (n = 310,000); B-score at 10 µM; Mas-related G-protein coupled receptor member X1 (Homo sapiens), Q96LB2; AID 588627, 2011;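 active = calcium response B-score plate-corrected fluorescence ratio at least 3 library SD, with starting fluorescence B-score inside 5 SD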
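System – MrgX1-expressing HEK293 cells · Incubation – cells plated overnight, dye loaded 0.5 h 37 °C, 0.5 h room temperature · Technique – kinetic Fluo-4 NW fluorescence of intracellular calcium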
RGS4 block valid: enhanced carbachol calcium response, M3R/RGS4 cells, RGS4 inhibitor project, cell-based, validation screen, HEK293 M3R/RGS4, calcium flux; shares compounds with RGS4 block; carbachol calcium Fluo-4 fluorescence; carbachol added at its EC20; 0 = buffer wells, 100 = carbachol control; calcium response, % at 10 µM; actives 65% (n = 1,700); AID 492999, 2010;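 active = duplicate-averaged calcium response above the buffer-only control mean plus 5 SD of those controls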;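 also: integrated fluorescence ratio F max minus min over baseline F0; higher response in RGS4-induced cells means RGS4 inhibition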
RGS4 uninduced: carbachol calcium response in non-induced M3R cells, confirmation, counter-screen for RGS4 inhibitor project, cell-based, HEK293 M3R; shares compounds with RGS4 block; carbachol calcium Fluo-4; submaximal (EC20) carbachol stimulus; buffer wells 0%, carbachol control wells 100%; activity (percent), % at 10 µM; actives 20% (n = 1,900); call rule not given here;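 also: RGS4 induction absent so cells express M3R without RGS4; higher means more calcium signal and flags a non-specific hit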
RGS4 inh ctr2: second RGS4 inhibitor counter-screen in uninduced cells lacking carbachol. shares compounds with RGS4 block. HEK293 M3R/RGS4 non-induced, Fluo-4 calcium, no carbachol; normalised: buffer wells 0%, carbachol wells 100%. calcium response (agonist-mode artifact), % at 10 µM. actives 22% (n = 1,900);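 active = duplicate-averaged calcium rise in uninduced cells above buffer wells' mean plus 5 SD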
* hit, by the source's call; i = inactive; . = no result shown. This is a sample that favours compounds with a hit; in the whole collection about 3.5% have one here.

SMILES	MrgX1 antag	RGS4 pot	RGS4 block	MrgX1 allo act	MrgX1 ag	RGS4 block valid	RGS4 uninduced	RGS4 inh ctr2
CNC(=O)c1[nH]cnc1C(=O)Nc1ccc(Cl)cc1	i	i	i	i	i	.	.	.
Cc1cc(C)c(S(=O)(=O)Nc2ccccc2C(=O)N2CCOCC2)c(C)c1	i	i	i	i	i	.	.	.
COc1ccc(-c2nnc(Nc3ccc(OC)c(C(=O)N4CCCCC4)c3)c3ccccc23)cc1	i	i	i	i	i	.	i	i
COc1ccc(/C=C2/S/C(=N/S(=O)(=O)Cc3ccccc3)NC2=O)cc1OC	i	i	7.78*	i	i	19.5%*	48.0%*	i
COCCN(C(=O)CCl)C(C(=O)NC1CCCCC1)c1ccccc1C (stereo not given)	i	i	i	i	i	.	.	.
Cc1cc(S(=O)(=O)N2CCCCC2)c(C)s1	i	i	i	i	i	.	.	.
Cc1ccc(S(=O)(=O)/N=C2/NC(=O)/C(=C/c3ccncc3)S2)cc1	i	i	4.91*	i	i	16.0%*	i	i
O=C(CN1C(=O)C2C3CC(C(Br)C3Br)C2C1=O)N1CCOCC1 (stereo not given)	i	i	i	i	i	.	.	.
CCN1CCN(S(=O)(=O)c2ccc(Cl)c(C(=O)NCc3ccco3)c2)CC1	i	i	i	i	i	.	.	.
OCc1cccnc1	i	i	i	i	i	.	.	.
O=C(NN1CCCCC1)c1cnn2c(C(F)F)cc(-c3ccccc3)nc12	i	i	i	i	i	.	.	.
CS(=O)(=O)N1CCCC(C(=O)Nc2ccc3c(c2)OCCO3)C1 (stereo not given)	i	i	i	i	i	.	.	.
COCCNC(=S)N(CCc1c(C)[nH]c2ccc(Cl)cc12)Cc1cccs1	i	i	5.03*	i	i	6.0%*	i	i
CSc1c(C#N)c(N)c(C#N)c2c1COC(C)(C)C2	i	i	5.77*	i	i	5.5%*	i	i
CCCCc1nn2c(N)c(/C=C3\C=Nc4ccccc43)c(=O)nc2s1	i	i	i	i	i	.	.	.
Fc1cccc(Cc2noc(CN3CCCCC3CCc3ccccn3)n2)c1 (stereo not given)	i	i	i	i	i	.	.	.
Clc1ccc(Nc2ncn[nH]2)c(Cl)c1	i	i	i	i	i	.	.	.
CC(C)Cc1nnc(NC(=O)c2cc(-c3ccncc3)nc3ccccc23)s1	i	i	i	i	i	.	i	i
COc1cccc([C@@H]2CC=C(C(=O)O)CN2S(=O)(=O)c2ccc(C)cc2)c1	i	.	.	i	i	.	.	.
COC(=O)CSC1=C(C#N)C(=O)NC(c2ccccc2)S1 (stereo not given)	i	i	5.09*	i	i	47.0%*	i	9.5%*
COc1ccccc1NNC(=O)c1cccnc1Oc1ccccc1	i	i	i	i	i	.	.	.
Cc1ccc(C2(CC(=O)O)CCOC(C)(C)C2)cc1 (stereo not given)	i	i	i	i	i	.	.	.
Cc1ccccc1C(=O)NNC(=O)C1CCN(c2ncccn2)CC1	i	i	i	i	i	.	.	.
CCCCCc1cc(=O)oc2c(C(CCN3CCCCC3)c3ccc(OC)cc3)c(OC)cc(OC)c12 (stereo not given)	i	i	i	i	i	.	.	.
CC(=O)N1CCC(=NNc2ccnc3cc(Cl)ccc23)CC1	i	i	6.91*	i	i	27.5%*	i	i
SMILES	MrgX1 antag	RGS4 pot	RGS4 block	MrgX1 allo act	MrgX1 ag	RGS4 block valid	RGS4 uninduced	RGS4 inh ctr2
CC(=C/c1ccccc1)/C=N/n1c(-c2ccncc2)n[nH]c1=S	i	i	5.13*	i	i	16.0%*	i	i
CC1(C)Cc2c(C#N)c(N3CCCC3)nc(-c3ccco3)c2CO1	i	i	8.53*	i	i	6.0%*	i	13.0%*
O=C(N/N=C/c1cc2cc3c(cc2nc1Cl)OCO3)c1ccncc1	i	i	7.83*	i	i	i	i	i
COc1ccc(-c2cnc(SCC(=O)Nc3ccc4c(c3)OCO4)n2Cc2ccco2)cc1	.	i	i	.	.	.	.	.
CCOc1ccc2nc(Cl)c(/C=C/C(=O)c3ccco3)cc2c1	i	i	9.51*	i	i	i	40.5%*	i
Cc1ccc(NC(=O)OCc2cc(-c3ccccc3)on2)cc1	i	i	i	i	i	i	i	i
Cc1c(C#N)c(O)n(CCO)c(=O)c1N=Nc1ccc2c(c1)COC2=O	i	i	5.24*	i	i	i	i	18.0%*
COc1ccc(C)cc1N/C(N)=N/c1nc(C)cc(C)n1	i	i	i	i	i	.	.	.
O=C(COC(=O)/C=C/c1ccc(Cl)cc1Cl)NCc1ccco1	i	i	i	i	i	.	.	.
CC1CC(NC(=O)c2c(O)nc3sccn3c2=O)CC(C)(C)C1 (stereo not given)	i	i	13.7*	i	i	22.0%*	48.5%*	i
CCOC(=O)[C@@H]1[C@H]2COc3ccccc3[C@@H]2N2C(=O)N(c3cccc(Cl)c3)C(=O)[C@@]12C	i	i	i	i	i	i	i	i
NC(=O)N/N=C/c1c(Sc2nnnn2-c2ccccc2)nc2ccccn2c1=O	i	i	12*	i	i	11.0%*	i	i
Cc1ccc(S(=O)(=O)/N=C2/NC(=O)/C(=C/c3ccccc3)S2)cc1	i	i	i	i	i	i	i	i
Cc1ccc(C2C(C#N)=C3N=C(N)c4ccccc4N3C3=C2C(=O)CCC3)cc1 (stereo not given)	i	i	i	i	i	.	i	i
